Holding throughout (type): functional
In one experiment the test system is MCF7. Nature of the experiment: Antiproliferative activity against human MCF7 cells assessed as cell growth at 100 uM after 48 hrs by alamar blue assay. The note with it: MCF7, 48 h, read-out: Activity. In short, it runs like this:
(§1)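 NCI three-cell-line primary screen. Cells are seeded and preincubated in microtiter plates. Compound is added at a single 10^-4 M concentration and cultures are incubated 48 h. The end-point is read with alamar blue. Results are given as percent growth relative to untreated control cells.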

The subject of a further experiment is NCI-H460. Nature of the experiment: Antiproliferative activity against human NCI-H460 cells assessed as cell growth at 100 uM after 48 hrs by alamar blue assay. The note with it: NCI-H460, 48 h, read-out: Activity. The essentials: as §1
The test system of a further experiment is SF-268. Nature of the experiment: Antiproliferative activity against human SF268 cells assessed as cell growth at 100 uM after 48 hrs by alamar blue assay. The note with it: SF-268, 48 h, read-out: Activity. The essentials:
as §1

Structures are written as SMILES.

Growth data for 16 molecules are collected here from ChEMBL document CHEMBL1153046, “Synthesis and antitumor activity of substituted triazolo[4,3-a]pyrimidin-6-sulfonamide with an incorporated thiazolidinone moiety” (2009).

As to `COc1ccc(/C=N/c2nc3[nH]nc(C)n3c(=O)c2S(=O)(=O)NN2C(=O)C(CN3CCOCC3)SC2c2ccc(Cl)cc2)cc1` (stereo not drawn), the growth at 100 µM in the experiment on MCF7 came out at 94%; in the experiment on NCI-H460, 68%; in the experiment on SF-268 it was 95%.
For `COc1ccc(/C=N/c2nc3[nH]nc(C)n3c(=O)c2S(=O)(=O)NN2C(=O)C(CN3CCOCC3)SC2c2ccc(C)cc2)cc1` (stereo not drawn) the same measures were 67%, 63% and 82%.
For `COc1ccc(/C=N/c2nc3[nH]nc(C)n3c(=O)c2S(=O)(=O)NN2C(=O)C(CN3CCN(C)CC3)SC2c2ccc(C)cc2)cc1` (stereo not drawn), the values for the growth at 100 µM in the experiment on MCF7, in the experiment on NCI-H460 and in the experiment with SF-268 were 55%, 109% and 102%, respectively.
For `COc1ccc(/C=N/c2nc3[nH]nc(C)n3c(=O)c2S(=O)(=O)Nc2ccc(Cl)cc2)cc1` the same measures were 87%, 102% and 87%.
For `COc1ccc(/C=N/c2nc3[nH]nc(C)n3c(=O)c2S(=O)(=O)NN2C(=O)C(CN3CCN(C)CC3)SC2c2ccc(Cl)cc2)cc1` (stereo not drawn) the same measures were 102%, 86% and 106%.
Consider `COc1ccc(/C=N/c2nc3[nH]nc(C)n3c(=O)c2S(=O)(=O)Nc2ccc(C)cc2)cc1`, for which the results for the growth at 100 µM in the experiment with MCF7, in the experiment on NCI-H460 and with SF-268 were 83%, 89% and 85%, respectively.
For `COc1ccc(/C=N/c2nc3[nH]nc(C)n3c(=O)c2S(=O)(=O)NN2C(=O)CSC2c2ccc(Cl)cc2)cc1` (stereo not drawn) the same measures were 90%, 88% and 84%.
Take `COc1ccc(/C=N/c2nc3[nH]nc(C)n3c(=O)c2S(=O)(=O)NN2C(=O)CSC2c2cccs2)cc1` (stereo not drawn): the growth at 100 µM with MCF7 is 89%; in the experiment on NCI-H460, 106%; with SF-268, 98%.
For `COc1ccc(/C=N/c2nc3[nH]nc(C)n3c(=O)c2S(=O)(=O)N/N=C/c2ccc(C)cc2)cc1` the same measures were 87%, 83% and 93%.
For `COc1ccc(/C=N/NS(=O)(=O)c2c(/N=C/c3ccc(OC)cc3)nc3[nH]nc(C)n3c2=O)cc1` the same measures were 83%, 55% and 85%.
Turning to `COc1ccc(/C=N/c2nc3[nH]nc(C)n3c(=O)c2S(=O)(=O)NN2C(=O)CSC2c2ccc(OC)cc2)cc1` (stereo not drawn), the growth at 100 µM is 91% in the experiment with MCF7, 118% in the experiment on NCI-H460 and 94% with SF-268.
For `COc1ccc(/C=N/c2nc3[nH]nc(C)n3c(=O)c2S(=O)(=O)N/N=C/c2cccs2)cc1` the same measures were 66%, 13% and 62%.
For `COc1ccc(/C=N/c2nc3[nH]nc(C)n3c(=O)c2S(=O)(=O)Nc2ccc(OC)cc2)cc1` the same measures were 86%, 82% and 91%.
For `COc1ccc(/C=N/c2nc3[nH]nc(C)n3c(=O)c2S(=O)(=O)N/N=C/c2ccc(Cl)cc2)cc1` the same measures were 93%, 73% and 101%.
`COc1ccc(/C=N/c2nc3[nH]nc(C)n3c(=O)c2S(=O)(=O)NN)cc1`: the growth at 100 µM amounted to 43% in the experiment on MCF7, 45% with NCI-H460 and 55% in the experiment on SF-268.
For `COc1ccc(/C=N/c2nc3[nH]nc(C)n3c(=O)c2S(=O)(=O)NN2C(=O)CSC2c2ccc(C)cc2)cc1` (stereo not drawn) the same measures were 72%, 67% and 63%.
